Assay outcomes from PubChem.
LGR2 inh = blocks bursicon-induced cAMP signaling via Drosophila LGR2 | HEK293 LGR2, CRE-luciferase, bursicon-stimulated, 4 h | inhibition, % at 9.99 µM | 380,000 tested, 0.35% active | AID 720647;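 active means drop in luminescence signal, shown as inhibition above about 50% in the replicate tests, limit read from the data, passing the limit was not always enough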;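 further: agonist challenge used bursicon conditioned medium at about half maximal strength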
EWS-Fli block = inhibitors of EWS/Fli oncoprotein transcriptional activity | A673 NR0B1-luciferase reporter, viability-normalised | inhibition, % at 12.6 µM | 350,000 tested, 0.67% active;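 active means mean inhibition of at least 50% after viability correction, with every replicate also passing that limit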;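 further: firefly luciferase signal divided by Alamar Blue viability fluorescence both relative to DMSO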
E-sel inducer = E-selectin induction on HUVECs; P16581; activation, % at 7.58 µM; AID 686992; HUVEC E-selectin immunofluorescence imaging; normalized: neutral wells 0, TNF-alpha wells 100; 260,000 tested, 0.37% active;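 active means mean E-selectin-positive cell signal at least 10% of the positive control, reached in at least 60% of replicates, without over 20% cell loss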
Target sequence (P16581 whole entry, looked up): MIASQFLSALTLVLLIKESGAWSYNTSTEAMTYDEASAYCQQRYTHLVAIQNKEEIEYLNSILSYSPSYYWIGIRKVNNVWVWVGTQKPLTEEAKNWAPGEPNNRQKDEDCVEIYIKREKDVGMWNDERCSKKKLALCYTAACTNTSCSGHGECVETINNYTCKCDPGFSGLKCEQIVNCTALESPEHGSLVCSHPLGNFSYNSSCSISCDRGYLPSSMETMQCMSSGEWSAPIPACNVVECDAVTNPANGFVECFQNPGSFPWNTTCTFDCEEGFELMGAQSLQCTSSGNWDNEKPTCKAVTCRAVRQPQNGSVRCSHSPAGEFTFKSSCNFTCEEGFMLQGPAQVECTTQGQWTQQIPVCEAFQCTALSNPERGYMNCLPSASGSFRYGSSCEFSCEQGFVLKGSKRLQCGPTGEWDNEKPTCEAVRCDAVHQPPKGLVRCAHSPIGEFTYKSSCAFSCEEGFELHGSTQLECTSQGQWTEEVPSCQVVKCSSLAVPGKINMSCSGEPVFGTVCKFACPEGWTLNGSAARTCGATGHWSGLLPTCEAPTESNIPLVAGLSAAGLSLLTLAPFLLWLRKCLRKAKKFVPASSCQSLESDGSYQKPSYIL
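assay system = HUVEC, human umbilical vein endothelial cells | input = 3,000 HUVEC seeded per well | medium = EGM-2 growth medium on 0.1% gelatin-coated wells | dosing = one compound dose added by pin transfer | signal = immunofluorescence imaging | read-out basis = % PE-positive cells | control set = TNF-alpha, DMSO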
Ecoli rRNA inh = inhibitors of bacterial rRNA selective over humanized ribosomes | GFP signal change (wild-type ribosome), % (test concentration not listed) | AID 720706 | E. coli WT GFP vs humanized-ribosome RFP mutants, fluorescence, 24 h; active compounds read low; DMSO median 0, no signal -100 | 350,000 tested, 1.6% active;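 active means significant combined selectivity score with lowered wild-type GFP, culture density cut under 30%, mutant RFP and density less affected; inactive means any of these conditions unmet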
DNA binding = binds DNA displacing acridine orange; 640 tested, 2% active; salmon sperm DNA acridine orange fluorescence polarization; AC35, µM (series often up to 68 µM); shares compounds with EWS-Fli block;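 active means fitted curve reaches a 35% signal fall AC35 below twice the sample's top valid tested dose, actives reach about 48 µM in these data; inactive means the rest, including activity in the rising direction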;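 further: lower polarization ratio signals compound binding to DNA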
A number is an active result; i = inactive; nt = not tested or not shown; ! = a repeat was not active. Only some compounds are listed: those with a hit (about 2.4% of all), similar ones and a draw of the others.

SMILES	LGR2 inh	EWS-Fli block	E-sel inducer	Ecoli rRNA inh	others
COc1cc(/C=N/NS(=O)(=O)c2ccc(C)cc2)ccc1OCc1cccc(C(=O)O)c1	80.2	79.4	nt	i	DNA binding=i
CC(C)[C@H]1CCc2cnnn2COC[C@@H](c2ccccc2)NC1=O	nt	nt	nt	i
Fc1ccc(-c2cn(-c3ccccc3)c3[n+]2CCS3)cc1	i	i	i	i
COc1ccccc1N(/N=C1\Sc2ccccc2C1=O)C(C)=O	nt	54.4	nt	i	DNA binding=i
CCC(=O)Nc1ccc2c(c1)C(=O)N(C)C[C@H](OC)[C@H](C)CN(Cc1cncnc1)[C@@H](C)CO2	i	i	i	i
Cc1ccc(C(=O)N(C)CC(=O)Nc2ccc(Cl)c(C(F)(F)F)c2)cc1S(=O)(=O)N1CCCCC1	i	i	nt	i
CCCC(=O)N1CC2(CN(C(=O)NC(C)C)C2)c2c(n(C)c3cc(OC)ccc23)[C@H]1CO	i	i	i	i
COc1cccc(-c2cc(NC=O)c3ncc(-c4ccc(C(C)=O)cc4)n3c2)c1	i	51.8	i	nt	DNA binding=i
COC(=O)C[C@@H]1CC[C@@H]2[C@H](COc3ccc(NC(=O)Nc4cccc(C#N)c4)cc3C(=O)N2C)O1	i	64.5	i	i	DNA binding=i
C[C@@H]1CCCCO[C@H](CN(C)S(=O)(=O)c2ccccc2)[C@H](C)CN([C@@H](C)CO)C(=O)c2cc(NC(=O)Cc3ccccc3)ccc2O1	i	i	nt	i
Cc1c(Cc2ccc3c(c2)OCO3)sc(NC(=O)C(C)(C)C)c1C#N	i	55	i	i	DNA binding=i
CN(C)c1ccc(N=Nc2ccc(C(=O)O)cc2)cc1	i	65	i	i	DNA binding=i
CNC[C@@H]1OCCCC[C@@H](C)Oc2ccc(NS(C)(=O)=O)cc2C(=O)N([C@H](C)CO)C[C@H]1C	i	i	i	i
CCCC(=O)N1CC2(CCN(C(=O)Nc3cccc(F)c3)CC2)c2c(n(C)c3cc(OC)ccc23)[C@H]1CO	i	i	i	i
CCOC(=O)c1c(-c2ccc(C)cc2)csc1NC(=O)CCN1CCOCC1	i	81	nt	i	DNA binding=i
Cc1ccc(C=Nc2ccc(N(C)C)cc2)o1	i	i	nt	i
C[C@@H]1CN([C@@H](C)CO)S(=O)(=O)c2ccc(C#Cc3ccncc3)cc2O[C@H]1CN(C)S(=O)(=O)c1ccccc1	i	72.6	i	i	DNA binding=i
CCc1nc(N)nc(N)c1-c1ccc(Cl)c(N=[N+]=[N-])c1	i	66.8!	i	i	DNA binding=i
O=C(NCc1ccccc1)[C@@H]1[C@@H](CO)[C@@H]2Cn3c(ccc(-c4cccnc4)c3=O)[C@@H]2N1Cc1cocn1	i	i	i	i
O=C(COC(=O)c1ccc[nH]c1=O)Nc1ccc(N2CCCCC2)cc1	i	75	nt	i	DNA binding=i
COc1ccc2c3c(n(C)c2c1)[C@H](CO)N(Cc1cccc(F)c1)CC31CN(C(=O)Cc2ccccc2)C1	i	i	i	i
COc1ccc(S(=O)(=O)Nc2ccc3c(c2)C(=O)N([C@H](C)CO)C[C@@H](C)[C@@H](CN(C)S(=O)(=O)c2cn(C)cn2)OCCCC[C@H](C)O3)cc1	i	i	i	i
C[C@H](CO)N1C[C@H](C)[C@@H](CN(C)Cc2ccc(C(F)(F)F)cc2)OCCCC[C@H](C)Oc2ccc(NS(=O)(=O)c3ccc(F)cc3)cc2C1=O	i	56.0	i	i	DNA binding=i
CC(=O)N1[C@@H]2CN(C(=O)NC(C)C)C[C@H]1C2c1ccc(Br)cc1 (stereo not given in full)	nt	nt	nt	i
COc1ccc(/C=C2/NC(=O)N(CC(=O)Nc3cccc(C)c3)C2=O)cc1O	i	62	i	i	DNA binding=i
SMILES	LGR2 inh	EWS-Fli block	E-sel inducer	Ecoli rRNA inh	others
C[C@@H]1CN([C@H](C)CO)C(=O)c2cc(NC(=O)c3ccccc3)ccc2O[C@@H](C)CCCCO[C@H]1CN(C)C(=O)Nc1cccc2ccccc12	i	69.1	nt	i	DNA binding=i
CC(=O)Nc1cccc(-c2ccnc3c2CC(C)(C(=O)NCc2ccc(N(C)C)cc2)O3)c1 (stereo not given)	i	54.4	nt	i	DNA binding=i
O=C(CN1C2CCCC1CC(NC(=O)c1ccccc1)C2)Nc1ccccc1C(F)(F)F (stereo not given)	i	i	nt	-41
Cc1cccc(NC(=O)CN2CCN(C(=O)CNC(=O)c3ccc(-c4ccccc4)cc3)CC2)c1C	i	66	nt	i	DNA binding=i
CCN(CC)c1ccc(C2NC(=O)c3ccccc3N2)cc1 (stereo not given)	88	62	nt	nt	DNA binding=i
COc1ccccc1C(CCNCc1ccc(N(C)C)cc1)c1ccc(OC(C)C)cc1 (stereo not given)	i	60.5	nt	i	DNA binding=i
CC(NC(=O)COC(=O)CCc1nc2ccccc2c(=O)[nH]1)c1ccccc1 (stereo not given)	i	i	49	i
Cc1ccc(S(=O)(=O)N(C)C[C@@H]2Oc3cc(C#Cc4ccncc4)ccc3S(=O)(=O)N([C@@H](C)CO)C[C@H]2C)cc1	nt	52.5	nt	nt	DNA binding=i
CC(=O)c1ccc(-n2ccnc2)cc1	i	i	nt	i
COc1cc(/C=N/NS(=O)(=O)c2ccc3ccccc3c2)ccc1OCc1ccc(C(=O)O)cc1	82.1	68.8	i	-22.9	DNA binding=i
CC(=O)c1c(C)nc(-c2ccc(Cl)cc2)nc1N	i	i	nt	i
COCCCNC(=O)CSc1nc2c(sc(=S)n2-c2cc(Cl)ccc2OC)c(=O)[nH]1	i	i	46.5	i
